Measurements taken from ChEMBL document CHEMBL1124565, “Synthesis and receptor affinities of some conformationally restricted analogues of the dopamine D1 selective ligand (5R)-8-chloro-2,3,4,5-tetrahydro-3-methyl-5-phenyl- 1H-3-benzazepin-7-ol” (J Med Chem, 1989).

Key:
D(1A) dopamine receptor [1] = molecular target: T1, D(1A) dopamine receptor (Rattus norvegicus, UniProt P18901); test: Inhibition of [3H]SCH-23390 binding to rat striatal homogenate dopamine receptor D1
Outline: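 Pooled striatal membranes from male Sprague-Dawley rats (150-250 g), washed twice by homogenization/centrifugation (20000g, 10 min) in 50 mM Tris-HCl pH 7.4, final buffer adding 120 mM NaCl, 5 mM CaCl2, 1 mM MgCl2. Test agents at various concentrations compete with [3H]SCH 23390; triplicate, 37 °C for 20 min, rapid GF/B filtration, liquid scintillation counting.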

D(2) dopamine receptor [2] = molecular target: T2, D(2) dopamine receptor (Rattus norvegicus, UniProt P61169); test: Displacement of [3H]spiperone from rat striatal homogenate dopamine receptor D2
T2 sequence (P61169 whole entry): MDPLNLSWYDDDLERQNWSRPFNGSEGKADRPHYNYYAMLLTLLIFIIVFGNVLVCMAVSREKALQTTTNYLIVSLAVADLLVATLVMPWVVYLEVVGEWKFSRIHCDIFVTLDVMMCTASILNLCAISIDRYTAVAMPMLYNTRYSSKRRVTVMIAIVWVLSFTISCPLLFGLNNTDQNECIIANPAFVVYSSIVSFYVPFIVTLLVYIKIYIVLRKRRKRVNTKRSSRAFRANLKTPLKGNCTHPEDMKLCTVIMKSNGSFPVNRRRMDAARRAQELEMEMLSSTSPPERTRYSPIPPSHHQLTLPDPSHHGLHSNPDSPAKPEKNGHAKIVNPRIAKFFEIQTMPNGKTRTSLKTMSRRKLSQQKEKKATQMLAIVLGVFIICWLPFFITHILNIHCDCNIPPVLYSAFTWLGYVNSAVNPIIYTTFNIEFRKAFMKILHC
Outline: (§1)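 Striatum from male Sprague-Dawley rats (150-250 g), homogenized in ice-cold 50 mM Tris-HCl pH 7.4, centrifuged 20000g 10 min twice, resuspended in Tris buffer with 120 mM NaCl, 5 mM CaCl2, 1 mM MgCl2. Competition against [3H]spiperone (final approximately 0.3 nM), triplicate tubes, 37 °C 20 min, vacuum filtration over GF/B with ice-cold buffer rinses, scintillation counting.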

D(1A) dopamine receptor [3] = molecular target: T1, D(1A) dopamine receptor; test: In vitro affinity of compound towards dopamine (D1) receptor was determined by measuring their ability to displace [3H]SCH-23,390 from rat striatal homogenates
D(2) dopamine receptor [4] = molecular target: T2, D(2) dopamine receptor; test: In vitro affinity of compound towards Dopamine receptor D2 was determined by measuring their ability to displace [3H]spiperone from rat striatal homogenates; outline: as §1

T1 sequence (P18901 whole entry): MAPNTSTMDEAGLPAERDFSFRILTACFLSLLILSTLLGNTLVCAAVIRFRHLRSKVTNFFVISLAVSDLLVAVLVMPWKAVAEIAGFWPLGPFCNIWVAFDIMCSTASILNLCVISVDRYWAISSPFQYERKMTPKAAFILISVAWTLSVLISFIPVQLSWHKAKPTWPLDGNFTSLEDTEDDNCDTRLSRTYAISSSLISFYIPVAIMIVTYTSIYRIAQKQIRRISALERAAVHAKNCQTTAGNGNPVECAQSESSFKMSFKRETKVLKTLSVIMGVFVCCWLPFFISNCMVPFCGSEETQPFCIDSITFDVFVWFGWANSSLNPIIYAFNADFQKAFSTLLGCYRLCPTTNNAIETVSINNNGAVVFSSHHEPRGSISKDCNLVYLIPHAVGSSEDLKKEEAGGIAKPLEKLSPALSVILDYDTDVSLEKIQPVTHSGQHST

**Q.** Which results are given for `COc1cc2c(cc1O)CCN(C)[C@H]1CCc3ccccc3[C@H]21`?
**A.** Ki (D(1A) dopamine receptor [1]): 1660 nM; Ki (D(2) dopamine receptor [2]): 6400 nM

**Q.** Which Ki (D(1A) dopamine receptor [1]) does the source give for `CN1CCc2cc(Cl)c(O)cc2[C@@H]2c3ccccc3CC[C@@H]21` here?
**A.** 513 nM

**Q.** `CN1CCc2cc(O)c(O)cc2[C@H]2c3ccccc3CC[C@@H]21` was tested. Which Ki (D(1A) dopamine receptor [3]) did it give?
**A.** 68 nM

**Q.** What about the Ki (D(2) dopamine receptor [4]) of the same molecule?
**A.** 2410 nM

**Q.** With `CN1CCc2cc(O)c(O)cc2[C@@H]2c3ccccc3CC[C@@H]21` as the molecule, how does the Ki (D(1A) dopamine receptor [3]) read?
**A.** 1730 nM

**Q.** And the Ki (D(2) dopamine receptor [4])?
**A.** > 100000 nM

**Q.** `CN1CCc2cc(Cl)c(O)cc2[C@H]2c3ccccc3CC[C@H]21` was tested. Which Ki (D(1A) dopamine receptor [1]) did it give?
**A.** 898 nM

**Q.** With `Cc1cc2c(cc1O)[C@H]1c3ccccc3CC[C@@H]1N(C)CC2` as the molecule, how does the Ki (D(1A) dopamine receptor [1]) read?
**A.** 7.1 nM

**Q.** And the Ki (D(2) dopamine receptor [2])?
**A.** 1510 nM

**Q.** With `COc1cc2c(cc1O)[C@@H]1c3ccccc3CC[C@@H]1N(C)CC2` as the molecule, how does the Ki (D(1A) dopamine receptor [1]) read?
**A.** 4200 nM

**Q.** And the Ki (D(2) dopamine receptor [2])?
**A.** > 100000 nM

**Q.** `CN1CCc2cc(Cl)c(O)cc2[C@@H]2c3ccccc3CC[C@@H]21` (relative stereo) was tested. Which Ki (D(1A) dopamine receptor [1]) did it give?
**A.** 474 nM

**Q.** For `COc1cc2c(cc1O)CCN(C)[C@H]1CCc3ccccc3[C@@H]21`, which Ki (D(1A) dopamine receptor [1]) is on record?
**A.** 24400 nM

**Q.** And the Ki (D(2) dopamine receptor [2])?
**A.** > 100000 nM

**Q.** Which Ki (D(1A) dopamine receptor [1]) does the source give for `CN1CCc2cc(Cl)c(O)cc2[C@@H]2c3ccccc3CC[C@H]21` here?
**A.** 531 nM

**Q.** Which results are given for `CN1CCc2ccc(O)cc2[C@H]2c3ccccc3CC[C@@H]21`?
**A.** Ki (D(1A) dopamine receptor [1]): 72.6 nM; Ki (D(2) dopamine receptor [2]): 7870 nM

**Q.** `CN1CCc2cc(Cl)c(O)cc2[C@H]2c3ccccc3CC[C@@H]21` [ECOPIPAM] was tested. Which Ki (D(1A) dopamine receptor [1]) did it give?
**A.** 1.9 nM

**Q.** Which Ki (D(1A) dopamine receptor [1]) does the source give for `COc1cc2c(cc1O)[C@H]1c3ccccc3CC[C@@H]1N(C)CC2` here?
**A.** 23.6 nM

**Q.** And the Ki (D(2) dopamine receptor [2])?
**A.** 2480 nM

**Q.** With `CN1CCc2cc(Cl)c(O)cc2C2c3ccccc3CCC21` (trans isomer) as the molecule, how does the Ki (D(1A) dopamine receptor [1]) read?
**A.** 3.3 nM
